Reference: ChEMBL document CHEMBL1177842, “New 6-amino-[1,2,4]triazolo[3,4-b][1,3,4]thiadiazines and [1,2,4]triazolo[3,4-b] [1,3,4]thiadiazin-6-ones: synthesis, characterization and antibacterial activity evaluation” (2010)
In brackets after ≈: the same amount, converted by molar mass. Activity calls are given as the source filed them. No cut-off for these calls is given here.

Assays:
Type in all cases: functional
Acinetobacter baumannii = test: Antibacterial activity against Acinetobacter baumannii ATCC 19606 after 24 hrs by broth microdilution technique
Summary of the method: (§1)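 MIC by broth microdilution following NCCLS recommendations. Strains were grown in Mueller-Hinton broth and the inoculum was 5 × 10^5 cfu in 1 mL. Compounds were dissolved in DMSO and serially diluted in tubes to final concentrations of 1024 down to 2 µg/mL. 24 h old inoculum was added. After 35 °C for 24 h, the MIC was the lowest concentration inhibiting visible growth. Tetracycline and ampicillin served as standards.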

Citrobacter freundii = test: Antibacterial activity against Citrobacter freundii […] after 24 hrs by broth microdilution technique; summary of the method: as §1
Enterobacter cloacae = test: Antibacterial activity against Enterobacter cloacae ATCC 49141 after 24 hrs by broth microdilution technique; summary of the method: as §1
Escherichia coli = test: Antibacterial activity against Escherichia coli ATCC 25922 after 24 hrs by broth microdilution technique; conditions: ATCC 25922, 24 h; summary of the method: as §1
Pseudomonas aeruginosa = test: Antibacterial activity against Pseudomonas aeruginosa ATCC 9027 after 24 hrs by broth microdilution technique; summary of the method: as §1
Enterococcus faecalis = test: Antibacterial activity against Enterococcus faecalis ATCC 29212 after 24 hrs by broth microdilution technique; conditions: ATCC 29212, 24 h; summary of the method: as §1
Staphylococcus aureus = test: Antibacterial activity against Staphylococcus aureus ATCC 25923 after 24 hrs by broth microdilution technique; conditions: ATCC 25923, 24 h; summary of the method: as §1
[1] = tested on: Staphylococcus epidermidis; test: Antibacterial activity against Staphylococcus epidermidis ATCC 14990 after 24 hrs by broth microdilution technique; conditions: ATCC 14990, 24 h; summary of the method: as §1
Bacillus cereus = test: Antibacterial activity against Bacillus cereus ATCC 13061 after 24 hrs by broth microdilution technique; summary of the method: as §1

| Compound | MIC (Acinetobacter baumannii; ATCC 19606, 24 h) [µg/mL] | MIC (Citrobacter freundii) [µg/mL] | MIC (Enterobacter cloacae; ATCC 49141, 24 h) [µg/mL] | MIC (Escherichia coli) [µg/mL] | MIC (Pseudomonas aeruginosa; ATCC 9027, 24 h) [µg/mL] | MIC (Enterococcus faecalis) [µg/mL] | MIC (Staphylococcus aureus) [µg/mL] | MIC [1] [µg/mL] | MIC (Bacillus cereus; ATCC 13061, 24 h) [µg/mL] | MIC (Acinetobacter baumannii) | MIC (Enterobacter cloacae) | MIC (Pseudomonas aeruginosa) | MIC (Bacillus cereus) |
| --- | --- | --- | --- | --- | --- | --- | --- | --- | --- | --- | --- | --- | --- |
| O=S(=O)(c1ccc(Br)cc1)c1ccc(-c2nnc3n2N=C(Nc2ccccc2)CS3)cc1 | 512 (≈ 973 µM) | 512 (≈ 973 µM) | 512 (≈ 973 µM) | 256 (≈ 486 µM) | 256 (≈ 486 µM) | 1020 (≈ 1950 µM) | 1020 (≈ 1950 µM) | 1020 (≈ 1950 µM) | 512 (≈ 973 µM) |  |  |  |  |
| Nn1c(S)nnc1-c1ccc(S(=O)(=O)c2ccc(Br)cc2)cc1 | 128 (≈ 311 µM) | 512 (≈ 1240 µM) | 512 (≈ 1240 µM) | 1020 (≈ 2490 µM) | 512 (≈ 1240 µM) | 1020 (≈ 2490 µM) | 512 (≈ 1240 µM) | 512 (≈ 1240 µM) | 1020 (≈ 2490 µM) |  |  |  |  |
| CC1(C)S[C@@H]2[C@H](NC(=O)[C@H](N)c3ccccc3)C(=O)N2[C@H]1C(=O)O [AMPICILLIN] |  | 2 (≈ 5.72 µM) |  |  |  | < 2 | < 2 | < 2 |  | inactive | inactive | inactive | inactive |
| CN(C)[C@@H]1C(O)=C(C(N)=O)C(=O)[C@@]2(O)C(O)=C3C(=O)c4c(O)cccc4[C@@](C)(O)[C@H]3C[C@@H]12 [TETRACYCLINE] | 2 (≈ 4.5 µM) | 2 (≈ 4.5 µM) |  | 2 (≈ 4.5 µM) | 16 (≈ 36 µM) | 32 (≈ 72 µM) | < 2 | 32 (≈ 72 µM) | < 2 |  | inactive |  |  |
| Nn1c(SCC(=O)O)nnc1-c1ccc(S(=O)(=O)c2ccccc2)cc1 | 1020 (≈ 2620 µM) | 512 (≈ 1310 µM) | 1020 (≈ 2620 µM) | 64 (≈ 164 µM) | 256 (≈ 656 µM) | 512 (≈ 1310 µM) | 256 (≈ 656 µM) | 128 (≈ 328 µM) | 1020 (≈ 2620 µM) |  |  |  |  |
| O=S(=O)(c1ccc(Cl)cc1)c1ccc(-c2nnc3n2N=C(Nc2ccccc2)CS3)cc1 | 512 (≈ 1060 µM) | 128 (≈ 266 µM) | 1020 (≈ 2120 µM) | 128 (≈ 266 µM) | 64 (≈ 133 µM) | 1020 (≈ 2120 µM) | 256 (≈ 531 µM) | 1020 (≈ 2120 µM) | 1020 (≈ 2120 µM) |  |  |  |  |
| Nn1c(SCC(=O)O)nnc1-c1ccc(S(=O)(=O)c2ccc(Br)cc2)cc1 | 1020 (≈ 2180 µM) | 512 (≈ 1090 µM) | 1020 (≈ 2180 µM) | 64 (≈ 136 µM) | 256 (≈ 545 µM) | 512 (≈ 1090 µM) | 512 (≈ 1090 µM) | 512 (≈ 1090 µM) | 1020 (≈ 2180 µM) |  |  |  |  |
| O=C1CSc2nnc(-c3ccc(S(=O)(=O)c4ccc(Br)cc4)cc3)n2N1 | 256 (≈ 567 µM) | 512 (≈ 1130 µM) | 512 (≈ 1130 µM) | 128 (≈ 284 µM) | 128 (≈ 284 µM) | 1020 (≈ 2270 µM) | 1020 (≈ 2270 µM) | 1020 (≈ 2270 µM) | 1020 (≈ 2270 µM) |  |  |  |  |
| O=C1CSc2nnc(-c3ccc(S(=O)(=O)c4ccccc4)cc3)n2N1 | 256 (≈ 687 µM) | 512 (≈ 1370 µM) | 512 (≈ 1370 µM) | 128 (≈ 344 µM) | 128 (≈ 344 µM) | 1020 (≈ 2750 µM) | 512 (≈ 1370 µM) | 32 (≈ 85.9 µM) | 1020 (≈ 2750 µM) |  |  |  |  |
| Nn1c(SCC(=O)O)nnc1-c1ccc(S(=O)(=O)c2ccc(Cl)cc2)cc1 | 1020 (≈ 2410 µM) | 512 (≈ 1210 µM) | 1020 (≈ 2410 µM) | 64 (≈ 151 µM) | 256 (≈ 603 µM) | 256 (≈ 603 µM) | 128 (≈ 301 µM) | 256 (≈ 603 µM) | 1020 (≈ 2410 µM) |  |  |  |  |
| O=c1[nH]n2c(-c3ccc(S(=O)(=O)c4ccc(Br)cc4)cc3)nnc2sc1=O | 1020 (≈ 2200 µM) | 512 (≈ 1100 µM) | 512 (≈ 1100 µM) | 512 (≈ 1100 µM) | 64 (≈ 138 µM) | 1020 (≈ 2200 µM) | 64 (≈ 138 µM) | 512 (≈ 1100 µM) | 1020 (≈ 2200 µM) |  |  |  |  |
| Nn1c(-c2ccc(S(=O)(=O)c3ccc(Cl)cc3)cc2)n[nH]c1=S | 128 (≈ 349 µM) | 512 (≈ 1400 µM) | 512 (≈ 1400 µM) | 1020 (≈ 2790 µM) | 128 (≈ 349 µM) | 1020 (≈ 2790 µM) | 512 (≈ 1400 µM) | 512 (≈ 1400 µM) | 1020 (≈ 2790 µM) |  |  |  |  |
| Nn1c(SCC(=O)Nc2ccccc2)nnc1-c1ccc(S(=O)(=O)c2ccc(Cl)cc2)cc1 | 1020 (≈ 2050 µM) | 512 (≈ 1020 µM) | 512 (≈ 1020 µM) | 128 (≈ 256 µM) | 32 (≈ 64 µM) | 1020 (≈ 2050 µM) | 128 (≈ 256 µM) | 256 (≈ 512 µM) | 1020 (≈ 2050 µM) |  |  |  |  |
| Nn1c(-c2ccc(S(=O)(=O)c3ccccc3)cc2)n[nH]c1=S | 512 (≈ 1540 µM) | 512 (≈ 1540 µM) | 512 (≈ 1540 µM) | 512 (≈ 1540 µM) | 512 (≈ 1540 µM) | 1020 (≈ 3080 µM) | 512 (≈ 1540 µM) | 128 (≈ 385 µM) | 1020 (≈ 3080 µM) |  |  |  |  |
| Nn1c(SCC(=O)Nc2ccccc2)nnc1-c1ccc(S(=O)(=O)c2ccc(Br)cc2)cc1 | 1020 (≈ 1880 µM) | 1020 (≈ 1880 µM) | 256 (≈ 470 µM) | 256 (≈ 470 µM) | 128 (≈ 235 µM) | 1020 (≈ 1880 µM) | 64 (≈ 118 µM) | 256 (≈ 470 µM) | 512 (≈ 940 µM) |  |  |  |  |
| O=C1CSc2nnc(-c3ccc(S(=O)(=O)c4ccc(Cl)cc4)cc3)n2N1 | 256 (≈ 629 µM) | 512 (≈ 1260 µM) | 512 (≈ 1260 µM) | 128 (≈ 315 µM) | 128 (≈ 315 µM) | 512 (≈ 1260 µM) | 256 (≈ 629 µM) | 256 (≈ 629 µM) | 1020 (≈ 2520 µM) |  |  |  |  |
| CCOC(=O)C1Sc2nnc(-c3ccc(S(=O)(=O)c4ccc(Cl)cc4)cc3)n2NC1=O (configuration not stated) | 1020 (≈ 2140 µM) | 512 (≈ 1070 µM) | 512 (≈ 1070 µM) | 512 (≈ 1070 µM) | 128 (≈ 267 µM) | 1020 (≈ 2140 µM) | 1020 (≈ 2140 µM) | 1020 (≈ 2140 µM) | 1020 (≈ 2140 µM) |  |  |  |  |
